Assays:
[1] = Antitumor activity against mouse Gardner lymphosarcoma allografted in C3H mouse assessed as tumor growth inhibition at 0.05 mg/kg, ip administered daily for 8 to 10 days; format: functional; conditions: route intraperitoneal, read-out: TGI
Procedure, shortened: (§1)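 Gardner lymphosarcoma in C3H mice; sulfate salts unless noted, given ip daily for 8–10 days, treatment starting 8 days after tumor implantation. Tumor growth inhibition scored as –, 0–25%; +, 26–50%; ++, 51–75%; +++, 76–100%; T, lethal to ≥5 of 10 animals per group. Average of one or more tests.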

[2] = Antitumor activity against mouse Gardner lymphosarcoma allografted in C3H mouse assessed as tumor growth inhibition at 0.10 mg/kg, ip administered daily for 8 to 10 days; format: functional; conditions: route intraperitoneal, read-out: TGI; procedure, shortened: as §1
[3] = Antitumor activity against mouse Gardner lymphosarcoma allografted in C3H mouse assessed as tumor growth inhibition at 0.20 mg/kg, ip administered daily for 8 to 10 days; format: functional; conditions: route intraperitoneal, read-out: TGI; procedure, shortened: as §1
[4] = Antitumor activity against mouse Gardner lymphosarcoma allografted in C3H mouse assessed as tumor growth inhibition at 0.30 mg/kg, ip administered daily for 8 to 10 days; format: functional; conditions: route intraperitoneal, read-out: TGI; procedure, shortened: as §1
[5] = Antitumor activity against mouse Gardner lymphosarcoma allografted in C3H mouse assessed as tumor growth inhibition at 0.40 mg/kg, ip administered daily for 8 to 10 days; format: functional; conditions: route intraperitoneal, read-out: TGI; procedure, shortened: as §1
[6] = test system: B16; test: Antitumor activity against mouse B16 cells allografted in C57BL/6 mouse assessed as prolongation of host survival at 0.60 mg/kg, ip administered on days 1,5 and 9; format: functional; conditions: route intraperitoneal
Procedure, shortened: (§2)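 B16 melanoma cells (10⁶ inoculum) implanted ip in C57BL/6 mice; groups of 10. Sulfate salts unless noted, given ip on days 1, 5 and 9. Single test. Survival prolongation is expressed as percent versus controls, with survivors counted on day 60. Toxic means deaths of ≥5 of 10 animals before the first control death.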

[7] = test system: B16; test: Antitumor activity against mouse B16 cells allografted in C57BL/6 mouse assessed as prolongation of host survival at 0.90 mg/kg, ip administered on days 1,5 and 9; format: functional; conditions: route intraperitoneal; procedure, shortened: as §2
[8] = test system: B16; test: Antitumor activity against mouse B16 cells allografted in C57BL/6 mouse assessed as prolongation of host survival at 1.20 mg/kg, ip administered on days 1,5 and 9; format: functional; conditions: route intraperitoneal; procedure, shortened: as §2
[9] = Antitumor activity against mouse P1534 cells allografted in DBA2 mouse assessed as tumor growth inhibition at 1.6 mg/kg, ip administered on days 1,5 and 9; format: functional; conditions: route intraperitoneal, read-out: TGI
Procedure, shortened: (§3)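 P1534(J) leukemia implanted sc in DBA2 mice; agent given ip on days 1, 5 and 9 at 1.6, 1.2, 0.9 and 0.6 mg/kg in a single experiment. Activity scored as growth inhibition, –, 0–25%; +, 26–50%; ++, 51–75%; +++, 76–100%.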

[10] = Antitumor activity against mouse P1534 cells allografted in DBA2 mouse assessed as tumor growth inhibition at 1.2 mg/kg, ip administered on days 1,5 and 9; format: functional; conditions: route intraperitoneal, read-out: TGI; procedure, shortened: as §3
[11] = Antitumor activity against mouse P1534 cells allografted in DBA2 mouse assessed as tumor growth inhibition at 0.9 mg/kg, ip administered on days 1,5 and 9; format: functional; conditions: route intraperitoneal, read-out: TGI; procedure, shortened: as §3
[12] = Antitumor activity against mouse P1534 cells allografted in DBA2 mouse assessed as tumor growth inhibition at 0.6 mg/kg, ip administered on days 1,5 and 9; format: functional; conditions: route intraperitoneal, read-out: TGI; procedure, shortened: as §3
[13] = Toxicity in iv dosed mouse assessed as lethality; format: organism-based; conditions: in vivo
[14] = test system: P388/VCR; test: Antitumor activity against mouse P388/VCR cells allografted in CD2F1 mouse assessed as increase in host lifespan at 1.08 mg/kg, ip administered on days 1, 5 and 9; format: functional; conditions: route intraperitoneal
Procedure, shortened: (§4)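 Groups of eight male CD2F1 mice bearing P388 leukemia, run at NCI. Sulfate salts given ip on days 1, 5 and 9. Read-out is percent increase in lifespan.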

[15] = test system: P388/S; test: Antitumor activity against mouse P388/S cells allografted in CD2F1 mouse assessed as increase in host lifespan at 1.80 mg/kg, ip administered on days 1, 5 and 9; format: functional; conditions: dose 1.8 mg/kg; route intraperitoneal
Procedure, shortened: (§5)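 Groups of eight male CD2F1 mice, tested at the NCI. Compounds were given as sulfate salts, dosed in mg/kg ip on days 1, 5 and 9. Activity was read as percent increase in lifespan against the leukemia line.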

[16] = test system: P388/S; test: Antitumor activity against mouse P388/S cells allografted in CD2F1 mouse assessed as increase in host lifespan at 1.08 mg/kg, ip administered on days 1, 5 and 9; format: functional; conditions: route intraperitoneal; procedure, shortened: as §4
[17] = test system: P388/S; test: Antitumor activity against mouse P388/S cells allografted in CD2F1 mouse assessed as increase in host lifespan at 0.648 mg/kg, ip administered on days 1, 5 and 9; format: functional; conditions: route intraperitoneal; procedure, shortened: as §4
[18] = test system: P388/VCR; test: Antitumor activity against mouse P388/VCR cells allografted in CD2F1 mouse assessed as increase in host lifespan at 1.80 mg/kg, ip administered on days 1, 5 and 9; format: functional; conditions: dose 1.8 mg/kg; route intraperitoneal; procedure, shortened: as §5
[19] = test system: P388/VCR; test: Antitumor activity against mouse P388/VCR cells allografted in CD2F1 mouse assessed as increase in host lifespan at 0.648 mg/kg, ip administered on days 1, 5 and 9; format: functional; conditions: route intraperitoneal; procedure, shortened: as §4
[20] = test system: P388/VCR; test: Antitumor activity against mouse P388/VCR cells allografted in B6D2F1 mouse assessed as increase in host lifespan at 1.20 mg/kg, ip administered on days 1, 5 and 9; format: functional; conditions: dose 1.2 mg/kg; route intraperitoneal
Procedure, shortened: (§6)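 P388/VCR leukemia in groups of 10 B6D2F1 mice, run at Lilly using the cell strain received from NCI. Sulfate salts given ip on days 1, 5 and 9. Read-out is percent increase in lifespan.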

[21] = test system: P388/VCR; test: Antitumor activity against mouse P388/VCR cells allografted in B6D2F1 mouse assessed as increase in host lifespan at 0.90 mg/kg, ip administered on days 1, 5 and 9; format: functional; conditions: dose 0.9 mg/kg; route intraperitoneal; procedure, shortened: as §6
[22] = test system: P388/VCR; test: Antitumor activity against mouse P388/VCR cells allografted in B6D2F1 mouse assessed as increase in host lifespan at 0.60 mg/kg, ip administered on days 1, 5 and 9; format: functional; conditions: dose 0.6 mg/kg; route intraperitoneal; procedure, shortened: as §6
[23] = test system: Mus musculus; test: Toxicity in CD2F1 mouse allografted with mouse P388/S cells at 3.00 mg/kg, ip administered on days 1, 5 and 9; format: organism-based; design: dose 3 mg/kg, route intraperitoneal; conditions: in vivo
[24] = test system: Mus musculus; test: Toxicity in CD2F1 mouse allografted with mouse P388/VCR cells at 3.00 mg/kg, ip administered on days 1, 5 and 9; format: organism-based; design: dose 3 mg/kg, route intraperitoneal; conditions: in vivo
[25] = Antitumor activity against mouse P388/VCR/I/63 cells allografted in Dublin-CDF1 mouse assessed as day of host death at 1.6 mg/kg, ip administered on days 1, 5 and 9 (reference value: 10 days); format: functional; conditions: route intraperitoneal
[26] = Antitumor activity against mouse P388/VCR/I/63 cells allografted in Dublin-CDF1 mouse assessed as day of host death at 1.0 mg/kg, ip administered on days 1, 5 and 9 (reference value: 10 days); format: functional; conditions: route intraperitoneal
[27] = Antitumor activity against mouse P388/VCR/I/63 cells allografted in Dublin-CDF1 mouse assessed as day of host death at 0.7 mg/kg, ip administered on days 1, 5 and 9 (reference value: 10 days); format: functional; conditions: route intraperitoneal
[28] = Antitumor activity against mouse P388/VCR/I/63 cells allografted in Dublin-CDF1 mouse assessed as increase in host lifespan at 1.6 mg/kg, ip administered on days 1, 5 and 9; format: functional; conditions: route intraperitoneal
[29] = Antitumor activity against mouse P388/VCR/I/63 cells allografted in Dublin-CDF1 mouse assessed as increase in host lifespan at 1.0 mg/kg, ip administered on days 1, 5 and 9; format: functional; conditions: route intraperitoneal
[30] = Antitumor activity against mouse P388/VCR/I/63 cells allografted in Dublin-CDF1 mouse assessed as increase in host lifespan at 0.7 mg/kg, ip administered on days 1, 5 and 9; format: functional; conditions: route intraperitoneal
[31] = test system: CHO; test: Mitotic arrest in CHO cells assessed as increase in cell accumulation at 0.2 ug/ml; format: functional, Cricetulus griseus
Procedure, shortened: (§7)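 Chinese hamster ovary cells in tissue culture, scored for mitotic arrest as increase in cells in mitotic arrest over control: +++, 40–50%; ++, 15–40%; +, 10–15%; ±, 7–10%; –, 3–7%. Cytotoxicity noted separately.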

[32] = test system: CHO; test: Mitotic arrest in CHO cells assessed as increase in cell accumulation at 0.02 ug/ml; format: functional, Cricetulus griseus; procedure, shortened: as §7
[33] = test system: CHO; test: Mitotic arrest in CHO cells assessed as increase in cell accumulation at 0.002 ug/ml; format: functional, Cricetulus griseus; procedure, shortened: as §7

`CC[C@]1(O)C[C@H]2CN(CCc3c([nH]c4ccccc34)[C@@](C(=O)OC)(c3cc4c(cc3OC)N(C)[C@H]3[C@@](O)(C(=O)NCCSSCCNC(=O)[C@@]5(O)[C@H](O)[C@]6(CC)C=CCN7CC[C@@]8(c9cc([C@@]%10(C(=O)OC)C[C@@H]%11CN(CCc%12c%10[nH]c%10ccccc%12%10)C[C@](O)(CC)C%11)c(OC)cc9N(C)[C@@H]58)[C@@H]76)[C@H](O)[C@]5(CC)C=CCN6CC[C@]43[C@@H]65)C2)C1.O=S(=O)(O)O` showed an inhibition in vivo at 0.05 mg/kg [1] of 0%, an inhibition in vivo at 0.1 mg/kg [2] of 0% and an inhibition in vivo at 0.2 mg/kg [3] of 51%. The inhibition in vivo at 0.3 mg/kg [4] was 76%, the inhibition in vivo at 0.4 mg/kg [5] was 76% and the survival at 0.6 mg/kg [6] was 115%. For the same compound, the survival at 0.9 mg/kg [7] was 170%, the survival at 1.2 mg/kg [8] was 170% and the inhibition in vivo at 1.6 mg/kg [9] was 76%. The inhibition in vivo at 1.2 mg/kg [10] was 76%, the inhibition in vivo at 0.9 mg/kg [11] was 51% and the inhibition in vivo at 0.6 mg/kg [12] was 26%. It also gave an LD50 [13] of 6.9 mg/kg, an Activity [14] of 46% and an Activity [15] of 50%. It also gave an Activity [16] of 96%, an Activity [17] of 129% and an Activity [18] of 33%. It also gave an Activity [19] of 50%, an Activity [20] of 22% and an Activity [21] of 54%. The Activity [22] was 35%, the Activity [23] was “Toxic” and the Activity [24] was “Toxic”. The Activity [25] was 24.5 days, the Activity [26] was 21.5 days and the Activity [27] was 18.5 days. The Activity [28] was 145%, the Activity [29] was 115% and the Activity [30] was 85%. It also gave an Activity [31] of 15%, an Activity [32] of 10% and an Activity [33] of 3%.

From ChEMBL document CHEMBL3227917, “Structure-activity relationships of dimeric Catharanthus alkaloids. 2. Experimental antitumor activities of N-substituted deacetylvinblastine amide (vindesine) sulfates” (J Med Chem, 1979)
